In ChEMBL document CHEMBL4613270, “Structure-Activity Relationship Study Enables the Discovery of a Novel Berberine Analogue as the RXRα Activator to Inhibit Colon Cancer” (J Med Chem, 2020):

Tested on: KM12C
Experiment: Inhibition of cell proliferation of human KM12C cells incubated for 15 hrs by MTT assay
Format: functional, cell-based
Summary of the method: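 Cells plated at 1×10⁴ per well, incubated overnight at 37 °C, then exposed to a concentration series for 15 h. MTT (5 mg/mL stock) added for 4 h at 37 °C. Formazan dissolved in DMSO and absorbance read at 570 nm. IC50 derived from the dose-response curve.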

Row | SMILES | IC50 [µM]
1 | COc1cc2c(cc1OC)-c1cc3cccc(OC)c3c[n+]1CC2 | 166
2 | COc1cc2cc3[n+](cc2cc1OC)CCc1cc2c(cc1-3)OCO2 [PSEUDOBERBERINE] | 467
3 | COc1ccc2cc3[n+](cc2c1)CCc1cc2c(cc1-3)OCO2 | 52.7
4 | COc1cc2c(cc1OC)-c1cc3ccc(OC)c(OC)c3c[n+]1CC2 [PALMATINE CHLORIDE] | 393
5 | COc1cc2c(cc1OC)-c1cc3c(OC)cccc3c[n+]1CC2 | 270
6 | COc1ccc2c(c1)CC[n+]1cc3cc(OC)c(OC)cc3cc1-2 | 83.5
7 | COc1cc2c(cc1OC)-c1cc3cc(OC)c(OC)cc3c[n+]1CC2 | > 600
8 | COc1ccc2c(c1)CC[n+]1cc3ccccc3cc1-2 | 129
9 | c1c2c(cc3c1OCO3)-c1cc3cc4c(cc3c[n+]1CC2)OCO4 | 57.2
10 | COc1cccc2c[n+]3c(cc12)-c1cc2c(cc1CC3)OCO2 | 118
11 | COc1cc2c(cc1OC)-c1cc3ccccc3c[n+]1CC2 | > 600
12 | COc1ccc2c(c1)CC[n+]1cc3c(OC)c(OC)ccc3cc1-2 | 37.9
13 | COc1ccc2c(c1)CC[n+]1cc3cc4c(cc3cc1-2)OCO4 | 46.4
14 | c1ccc2c[n+]3c(cc2c1)-c1cc2c(cc1CC3)OCO2 | 79.7
